From PubChem BioAssay
core dimer inh – inhibitors of HCV core protein dimerization, primary screen, biochemical, TR-FRET, high-throughput; inhibition, % at 5 µM; 300,000 compounds, 0.33% hits; TR-FRET GST/Flag-core106 dimerization, 1536-well;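 active means inhibition above the mean of all tested compounds plus 3 SD, set per screening campaign, cut at about 45% in these data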
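test system = GST/Flag-tagged HCV core106 proteins | probe or stimulus = Eu donor and XL665 acceptor anti-tag antibodies | times = compound-protein-antibody incubation 4 h at 22.5 °C | signal = TR-FRET, excitation 340 nm, emission 617 and 671 nm | measure = percent inhibition of core106 dimerization signal | controls = wells lacking GST-core106 and wells with excess unlabelled core106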
IMP-1 inh-1 – IMP-1 metallo-beta-lactamase inhibitors, primary screen, biochemical, epi-absorbance readout, Pseudomonas aeruginosa enzyme | metallo-beta-lactamase IMP-1 (Pseudomonas aeruginosa) | purified IMP-1, nitrocefin hydrolysis, epi-absorbance fluorescence | inhibition, % at 5.6 µM | 290,000 compounds, 0.45% hits | AID 1556, 2009;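 active means inhibition above the mean plus 3 SD of all compounds in the same screening run, cut at about 4.5% in these data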;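 further: 0% = IMP-1 with DMSO and 100% = DMSO wells lacking enzyme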
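System – purified recombinant IMP-1 beta-lactamase · Input – IMP-1 dispensed at 0.2 nM · Timing – 15 min preincubation plus 25 min reaction at 25 °C · Signal – Epi-absorbance fluorescence, 480 nm excitation, 530 nm emission · Measure – percent IMP-1 inhibition derived from blank-referenced optical density · Controls – Enzyme-plus-DMSO low control, enzyme-free DMSO high control · Replication – singlicate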
DNA FID counter – compounds displacing fluorescent DNA intercalator, primary screen, artefact control for HCV NS3 helicase inhibitor project, biochemical, FID fluorescence | AID 1845, 2009 | inhibition, % at 7.9 µM | DNA fluorescent intercalator displacement | 290,000 compounds, 0.17% hits; in the data active means inhibition above about 37%;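 further: 0% = vehicle and 100% = reference compound; higher means more ethidium bromide displaced from hairpin DNA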
VIM-2 inh – VIM-2 metallo-beta-lactamase inhibitors, primary screen, biochemical, epi-absorbance readout, Pseudomonas aeruginosa enzyme | AID 1527, 2009 | purified VIM-2, nitrocefin hydrolysis, epi-absorbance fluorescence | inhibition, % at 5.6 µM | 290,000 compounds, 0.89% hits;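 active means inhibition above the mean of all tested compounds plus 3 SD, cutoff set per screening run, cut at about 7.5% in these data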;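 further: red hydrolysis product quenches plate fluorescence so inhibitors raise well fluorescence; 0% = enzyme with DMSO and 100% = DMSO without enzyme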
IMP-1 inh-2 – IMP-1 metallo-beta-lactamase inhibitors, confirmation, selectivity assay for selective VIM-2 inhibitor project, biochemical, epi-absorbance readout, triplicate | 1,300 tested, under 10 active | shares compounds with VIM-2 inh | purified IMP-1, nitrocefin hydrolysis, epi-absorbance fluorescence | inhibition, % at 5.6 µM; call rule not given here;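 further: 0% = enzyme with vehicle and 100% = vehicle without enzyme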
VIM-2 FRET ctr – VIM-2 inhibitors in FRET format, confirmation, artefact control for selective VIM-2 inhibitor project, biochemical, epi-absorbance artifact exclusion. shares compounds with VIM-2 inh. inhibition, % at 5.6 µM. purified VIM-2, CCF2 FRET substrate hydrolysis. 1,300 compounds, 23% hits;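 active means inhibition above the mean of all tested compounds plus 3 SD, cut at about 19% in these data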;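 further: 0% = VIM-2 plus DMSO and 100% = no enzyme wells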
TEM-1 counter – TEM-1 serine beta-lactamase inhibitors, counter-screen for VIM-2 inhibitor project, biochemical, epi-absorbance, HTS; AID 1866, 2009; shares compounds with VIM-2 inh; Purified TEM-1, nitrocefin hydrolysis, epi-absorbance fluorescence; 1,300 compounds, 3% hits; inhibition, % at 5.6 µM;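 active means inhibition above that campaign's mean inhibition plus 3 SD, cut at about 0.46% in these data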;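 further: 0% = TEM-1 with DMSO and 100% = TEM-1 with 100 µM potassium clavulanate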
Target sequence (P62593 whole entry, looked up): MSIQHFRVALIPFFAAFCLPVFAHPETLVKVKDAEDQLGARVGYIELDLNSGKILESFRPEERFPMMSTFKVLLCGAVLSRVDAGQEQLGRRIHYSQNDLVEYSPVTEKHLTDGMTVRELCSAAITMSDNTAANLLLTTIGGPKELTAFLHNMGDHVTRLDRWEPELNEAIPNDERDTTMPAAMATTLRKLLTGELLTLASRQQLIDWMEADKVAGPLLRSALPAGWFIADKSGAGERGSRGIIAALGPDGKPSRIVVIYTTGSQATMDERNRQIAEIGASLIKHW
VIM-2 inh conf – VIM-2 metallo-beta-lactamase inhibitors, confirmation, biochemical, epi-absorbance, hits shared with IMP-1 screen; shares compounds with VIM-2 inh; purified VIM-2, nitrocefin hydrolysis; inhibition, % at 5.6 µM; 1,300 compounds, 96% hits; AID 2187, 2009;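 active means inhibition of the VIM-2 beta-lactamase enzyme above about 11% from the earlier first-round screen, limit read from the data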;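 further: 0% = VIM-2 with DMSO and 100% = buffer wells without enzyme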
The depositor's hits bear a star; x = not tested or not shown. This is a sample that favours compounds with a hit; in the whole collection about 1.6% have one here.

SMILES | core dimer inh | IMP-1 inh-1 | DNA FID counter | VIM-2 inh | IMP-1 inh-2 | VIM-2 FRET ctr | TEM-1 counter | VIM-2 inh conf
COc1ccc(CN(C)CC(=O)Nc2cc3oc4ccccc4c3cc2OC)c(OC)c1 | 3 | -4 | 10 | 0 | x | x | x | x
Clc1ccc(Sc2ccc(/C=N/n3cnnc3)o2)cc1 | 5 | -2 | -12 | -4 | x | x | x | x
CC1CCCC(C)N1CCNC(=O)Cn1nc(-c2ccccc2)ccc1=O (configuration not stated) | 1 | 2 | 2 | -1 | x | x | x | x
CCOc1cc(N2CCOCC2)c(OCC)cc1NC(=O)c1ccc(C)cc1 | -1 | -3 | -16 | -3 | x | x | x | x
C=CCNC(=O)c1cc2c(=O)c3ccccc3oc2nc1C | -1 | -1 | -1 | 3 | x | x | x | x
Cc1ccc(NC(=S)NC(=O)C2CCCC2)cc1C | 6 | -1 | -28 | -3 | x | x | x | x
O=C(Nc1ccc2nc(-c3cccs3)[nH]c2c1)c1cccs1 | -6 | -2 | -8 | -2 | x | x | x | x
O=C(NCCCN1CCCCCC1)c1cc2c(=O)oc3ccccc3c2s1 | -1 | 0 | 5 | 16* | -3 | 2 | -14 | 25*
COc1ccc(-c2oc3ncnc(NCCCN4CCOCC4)c3c2-c2ccc(OC)cc2)cc1 | 3 | 2 | 7 | 1 | x | x | x | x
CC(=O)Nc1ccc(Nc2nc(C)nc3c2oc2ccccc23)cc1 | -1 | 0 | -13 | 18* | -4 | 1 | -7 | 29*
Cc1csc(=Nc2cccnc2)n1CC1CCCCC1 | 2 | -3 | -11 | -2 | x | x | x | x
Cc1cc(NCCCCO)n2c(nc3ccccc32)c1C#N | -8 | -2 | -1 | 19* | -3 | -10 | -7 | 40*
COc1ccccc1Cn1nc(C(=O)O)c2ccccc2c1=O | 4 | -1 | -19 | 1 | x | x | x | x
Cn1c(C(=O)NCC2CCCO2)cc2c(=O)n(C)c3ccccc3c21 (configuration not stated) | 0 | -1 | -20 | 15* | -3 | 0 | -6 | 20*
Cn1c(C(=O)NCCN2CCN(Cc3ccccc3)CC2)cc2c(=O)n(C)c3ccccc3c21 | -2 | x | x | x | x | x | x | x
Cc1onc(-c2ccccc2)c1C(=O)N/N=C/c1ccco1 | 1 | -5 | -24 | 34* | -4 | 3 | -5 | 2
O=c1[nH]nc(-c2ccc(NCCO)c([N+](=O)[O-])c2)c2ccccc12 | -4 | -3 | -7 | 25* | -3 | 2 | -7 | 38*
C[n+]1ccc(/C=N/Nc2nc(Cl)c(C#N)c(Cl)c2Cl)cc1 | -2 | -8 | 15 | 43* | -9 | 34* | -13 | 53*
CCOc1ccc(NC(=O)CN2CCN(CC(=O)Nc3ccc(N(C)C)cc3)CC2)cc1 | x | -1 | -4 | 0 | x | x | x | x
Cc1sc(NC(=O)CSc2nnc(C)c(=O)[nH]2)c(C#N)c1C | -2 | 4 | -3 | 0 | x | x | x | x
O=[N+]([O-])c1c(Nc2ccc(O)cc2)cc(Cl)c2nonc12 | 19 | -3 | 4 | 22* | -4 | 12 | -8 | 32*
CSc1nc(C)c2c(n1)N(c1ccc(O)cc1)CC2 | -9 | -3 | -7 | 16* | -2 | 8 | -6 | 27*
COc1ccc(NC(=O)Nc2nnc(-c3ccncc3)s2)cc1 | -2 | -4 | -22 | -3 | x | x | x | x
Cc1ccc(-c2n[nH]c(=O)c3ccccc23)cc1S(=O)(=O)NCCO | -1 | -1 | -4 | 1 | x | x | x | x
Cc1c(C)c2c(OCC(=O)N3CCC[C@H]3C(=O)O)cc3c(c2oc1=O)CCC(C)(C)O3 | 5 | -3 | -34 | 70* | -4 | 85* | -6 | 72*
SMILES | core dimer inh | IMP-1 inh-1 | DNA FID counter | VIM-2 inh | IMP-1 inh-2 | VIM-2 FRET ctr | TEM-1 counter | VIM-2 inh conf
Cc1cccc(-c2n[nH]c(=S)n2-c2ccccc2)c1[N+](=O)[O-] | 14 | -2 | 0 | 34* | -2 | 62* | -7 | 44*
Cc1cc(OCC(=O)NCc2ccncc2)c2c(C)c(C)c(=O)oc2c1 | -5 | 0 | -25 | 44* | -3 | 0 | -9 | 55*
CN1CCN(C(=O)CSc2nc(-c3cccs3)ccc2C#N)CC1 | 53* | -2 | 3 | 28* | -3 | 4 | -7 | 50*
O=C(O)c1[nH]c2ccc(Cl)cc2c1CCN1C(=O)c2ccccc2C1=O | 1 | -1 | -22 | 65* | -1 | 79* | -2 | 74*
N#CC1=C(N)Oc2cc(N)ccc2C1c1ccsc1 (configuration not stated) | -6 | -3 | -13 | -2 | x | x | x | x
O=C(Nc1ccccc1N1CCCCC1)c1cnccn1 | 6 | 0 | -22 | -1 | x | x | x | x
Cc1c(N2C(=O)/C(=C\c3cccc4ccccc34)SC2=S)c(=O)n(-c2ccccc2)n1C | 20 | -3 | -12 | 62* | 0 | 33* | -3 | 30*
CCN(CC)CCCNc1nc2cc(OC)c(OC)cc2c2nc(-c3cccnc3)nn12 | 1 | 1 | 24 | 22* | -2 | -3 | -6 | 42*
CCN1CCN(c2ccc(NC(=O)COc3ccccc3Cl)cc2)CC1 | -5 | -2 | 8 | 14* | -3 | -1 | -8 | 31*
O=C(Nc1cccc(S(=O)(=O)NCc2ccco2)c1)c1cc(-c2ccccc2)nc2ccccc12 | 24 | -1 | -5 | -2 | x | x | x | x
CN(C)CCN1CCc2ccccc21 | -6 | -6 | 7 | 23* | -3 | -4 | -6 | 11*
Cc1ccc2oc(=O)c3cc(C(=O)NCCCN4CCN(C)CC4)sc3c2c1 | 4 | -2 | 25 | 13* | -2 | 0 | -9 | 20*
NNC(=S)Nc1cccc(-c2n[nH]c(=S)o2)c1 | 4 | -2 | -25 | 15* | -4 | 18* | -9 | 9.2*
O=C(COc1ccc2c(-c3ccccc3)cc(=O)oc2c1)NCCCn1ccnc1 | -3 | 0 | 7 | 3 | x | x | x | x
c1ccc(-c2nccc(-c3ccco3)n2)nc1 | 1 | -1 | -4 | 34* | -5 | -20 | -7 | 30*
O=C(Nc1cccc(N2C(=O)C3CCCCC3C2=O)c1)c1ccccc1 (configuration not stated) | 0 | 0 | -22 | -3 | x | x | x | x
